Measurements of several laboratories.
Converted amounts (≈) assume the structure as drawn.
Organism: Staphylococcus aureus

Compound	observed	method	strain	concentration	time	endpoint	result
C[C@H]1COc2c(N3CCN(C)CC3)c(F)cc3c(=O)c(C(=O)O)cn1c23	microbial killing	–	ATCC25904	–	–	MBC	0.09 µg/mL (≈ 0.249 µM)
O=C(O)c1cn(C2CC2)c2cc(N3CCNCC3)c(F)cc2c1=O	microbial growth	disc diffusion	–	100 µg/mL	24 h	inhibition zone	0 mm
CN[C@H](CC(C)C)C(=O)N[C@H]1C(=O)N[C@@H](CC(N)=O)C(=O)N[C@H]2C(=O)N[C@H]3C(=O)N[C@H](C(=O)N[C@H](C(=O)O)c4cc(O)cc(O)c4-c4cc3ccc4O)[C@H](O)c3ccc(c(Cl)c3)Oc3cc2cc(c3O[C@@H]2O[C@H](CO)[C@@H](O)[C@H](O)[C@H]2O[C@H]2C[C@](C)(N)[C@H](O)[C@H](C)O2)Oc2ccc(cc2Cl)[C@H]1O	microbial growth	–	ATCC29213	–	24 h	IC50	2160 nM
CC(O)CSc1nnc(COc2ccc(Cl)cc2Br)n1-c1ccccc1 (stereo not drawn)	microbial growth	disc diffusion	–	25 µg/disc	–	inhibition zone	19.3 mm
O=c1c(O)c(-c2ccc(O)c(O)c2)oc2cc(O)cc(O)c12	microbial growth	–	ATCC29213	–	24 h	IC50	> 100000 nM
CN[C@H](CC(C)C)C(=O)N[C@H]1C(=O)N[C@@H](CC(N)=O)C(=O)N[C@H]2C(=O)N[C@H]3C(=O)N[C@H](C(=O)N[C@H](C(=O)O)c4cc(O)cc(O)c4-c4cc3ccc4O)[C@H](O)c3ccc(c(Cl)c3)Oc3cc2cc(c3O[C@@H]2O[C@H](CO)[C@@H](O)[C@H](O)[C@H]2O[C@H]2C[C@](C)(N)[C@H](O)[C@H](C)O2)Oc2ccc(cc2Cl)[C@H]1O	microbial killing	–	ATCC25923	–	18 h	MBC	2 µg/mL (≈ 1.38 µM)
Cc1ccc(-c2nnc(SCC(C)O)n2-c2ccccc2)cc1 (stereo not drawn)	microbial growth	disc diffusion	–	25 µg/disc	–	inhibition zone	10 mm
CN(C)[C@@H]1C(O)=C(C(N)=O)C(=O)[C@@]2(O)C(O)=C3C(=O)c4c(O)cccc4[C@@](C)(O)[C@H]3C[C@@H]12	microbial growth	disc diffusion	–	100 µg/mL	24 h	inhibition zone	25 mm
CC(O)CSc1nnc(Cn2cnc3c2c(=O)n(C)c(=O)n3C)n1-c1ccccc1 (stereo not drawn)	microbial growth	disc diffusion	–	25 µg/disc	–	inhibition zone	12.7 mm
C=C/C=C(\C)CC[C@@H]1C[C@H](O)CC(=O)O1	microbial growth	broth dilution	ATCC6538P	–	–	MIC	256 µg/mL (≈ 1220 µM)
CO/N=C(\C(=O)N[C@@H]1C(=O)N2C(C(=O)O)=C(CSC(=O)c3ccco3)CS[C@H]12)c1csc(N)n1	microbial killing	–	ATCC25923	–	18 h	MBC	2 µg/mL
CN[C@H](CC(C)C)C(=O)N[C@H]1C(=O)N[C@@H](CC(N)=O)C(=O)N[C@H]2C(=O)N[C@H]3C(=O)N[C@H](C(=O)N[C@H](C(=O)O)c4cc(O)cc(O)c4-c4cc3ccc4O)[C@H](O)c3ccc(c(Cl)c3)Oc3cc2cc(c3O[C@@H]2O[C@H](CO)[C@@H](O)[C@H](O)[C@H]2O[C@H]2C[C@](C)(N)[C@H](O)[C@H](C)O2)Oc2ccc(cc2Cl)[C@H]1O	microbial killing	–	ATCC25904	–	–	MBC	1.95 µg/mL (≈ 1.35 µM)
